Results on 24 compounds are retold here after ChEMBL document CHEMBL3875204, “Structure-guided development of covalent TAK1 inhibitors” (Bioorg Med Chem, 2017).

In series [1] the target is T1, Mitogen-activated protein kinase kinase kinase 7 (Homo sapiens, UniProt O43318).
T1 sequence (O43318 whole entry): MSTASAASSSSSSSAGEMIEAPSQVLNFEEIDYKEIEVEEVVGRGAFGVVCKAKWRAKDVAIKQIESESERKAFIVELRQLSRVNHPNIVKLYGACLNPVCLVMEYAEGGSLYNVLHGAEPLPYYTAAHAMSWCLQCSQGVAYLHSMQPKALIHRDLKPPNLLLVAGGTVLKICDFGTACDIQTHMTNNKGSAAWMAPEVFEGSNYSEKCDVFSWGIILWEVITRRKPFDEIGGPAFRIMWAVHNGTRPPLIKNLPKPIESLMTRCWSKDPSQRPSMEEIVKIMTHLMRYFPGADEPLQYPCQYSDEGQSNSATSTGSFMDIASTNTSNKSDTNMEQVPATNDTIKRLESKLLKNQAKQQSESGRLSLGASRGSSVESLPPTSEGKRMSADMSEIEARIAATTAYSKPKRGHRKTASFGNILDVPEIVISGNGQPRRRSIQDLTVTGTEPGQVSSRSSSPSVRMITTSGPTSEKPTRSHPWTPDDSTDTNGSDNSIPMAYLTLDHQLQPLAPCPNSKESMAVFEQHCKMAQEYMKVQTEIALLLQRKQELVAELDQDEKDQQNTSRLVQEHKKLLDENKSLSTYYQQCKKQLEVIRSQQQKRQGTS
Nature of the series: Inhibition of full length recombinant human GST-tagged TAK1 expressed in baculovirus expression system after 1 hr by TR-FRET based LanthaScreen assay.

The target of series [2] is Dual specificity mitogen-activated protein kinase kinase 1 (Homo sapiens, UniProt Q02750). Description: Inhibition of full length recombinant human His-tagged MEK1 expressed in baculovirus expression system after 1 hr by TR-FRET based LanthaScreen assay.
In series [3] the target is Mitogen-activated protein kinase 1 (Homo sapiens, UniProt P28482). Nature of the series: Inhibition of full length recombinant human GST-tagged ERK2 expressed in Escherichia coli using Ser/Thr 03 as substrate after 1 hr by Z'-Lyte assay. In short, it runs like this: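 Z'-Lyte FRET activity assay run per the supplier's protocol, with ATP near the kinase's Km.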
Series [4] in a line: Half life in mouse liver microsomes by LC-MS/MS analysis. It is filed as ADME.
The target of series [5] is T1, Mitogen-activated protein kinase kinase kinase 7. Description: Time-dependent inhibition of TAB1 fused TAK1 (unknown origin) using FAM-LRRKtide as substrate by mobility shift assay.
Series [6] concerns the target T2, Mitogen-activated protein kinase kinase kinase 7 (Homo sapiens) (UniProt O43318).
T2 sequence (whole entry): T1 sequence (O43318 whole entry)

Series [7] concerns the target T2, Mitogen-activated protein kinase kinase kinase 7 (Homo sapiens). The note with it: 10 uM.
The target in series [8] is T3, Mitogen-activated protein kinase kinase kinase 2 (Homo sapiens) (UniProt Q9Y2U5).
T3 sequence (whole entry): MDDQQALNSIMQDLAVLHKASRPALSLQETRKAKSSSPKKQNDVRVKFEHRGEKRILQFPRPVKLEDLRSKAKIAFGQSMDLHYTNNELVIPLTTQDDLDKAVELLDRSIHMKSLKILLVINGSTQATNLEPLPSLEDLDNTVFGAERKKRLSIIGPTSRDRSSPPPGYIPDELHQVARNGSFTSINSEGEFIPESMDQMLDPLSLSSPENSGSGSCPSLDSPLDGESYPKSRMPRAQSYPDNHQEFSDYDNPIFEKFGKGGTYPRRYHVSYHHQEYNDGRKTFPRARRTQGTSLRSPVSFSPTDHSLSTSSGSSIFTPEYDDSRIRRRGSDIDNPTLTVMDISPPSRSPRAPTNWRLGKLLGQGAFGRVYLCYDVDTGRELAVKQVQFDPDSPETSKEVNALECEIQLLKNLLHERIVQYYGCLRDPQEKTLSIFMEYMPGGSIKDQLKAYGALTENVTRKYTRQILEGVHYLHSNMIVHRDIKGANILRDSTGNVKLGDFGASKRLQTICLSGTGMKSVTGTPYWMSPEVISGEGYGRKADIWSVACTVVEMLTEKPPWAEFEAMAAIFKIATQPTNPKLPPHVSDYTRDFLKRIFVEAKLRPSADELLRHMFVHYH
Description: Inhibition of human MAP3K2 (S315 to H619 residues) expressed in mammalian expression system at 1 uM by KINOMEScan assay. In a few lines:
(§1)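 KINOMEscan in vitro ATP-site competition binding, screened across a 468-kinase and mutant panel at a single concentration of 1 μM. Read-out is a binding or inhibition score […].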

The target in series [9] is T4, Mitogen-activated protein kinase kinase kinase 3 (Homo sapiens) (UniProt Q99759).
T4 sequence (whole entry): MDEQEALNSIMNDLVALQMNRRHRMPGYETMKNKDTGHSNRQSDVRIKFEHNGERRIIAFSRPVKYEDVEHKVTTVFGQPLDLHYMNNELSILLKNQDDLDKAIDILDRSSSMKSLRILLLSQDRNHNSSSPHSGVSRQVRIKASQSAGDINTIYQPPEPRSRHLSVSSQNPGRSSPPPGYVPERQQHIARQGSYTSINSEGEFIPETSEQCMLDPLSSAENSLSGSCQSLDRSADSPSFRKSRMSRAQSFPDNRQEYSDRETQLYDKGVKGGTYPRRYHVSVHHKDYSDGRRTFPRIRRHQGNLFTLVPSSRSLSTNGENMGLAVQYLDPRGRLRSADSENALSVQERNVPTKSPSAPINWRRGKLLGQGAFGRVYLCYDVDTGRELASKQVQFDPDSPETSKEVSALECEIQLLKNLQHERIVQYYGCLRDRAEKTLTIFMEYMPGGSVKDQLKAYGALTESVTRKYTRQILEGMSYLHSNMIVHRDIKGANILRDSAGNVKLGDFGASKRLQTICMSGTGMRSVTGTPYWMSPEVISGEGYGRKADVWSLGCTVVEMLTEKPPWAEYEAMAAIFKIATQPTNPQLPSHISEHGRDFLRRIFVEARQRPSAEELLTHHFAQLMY
Nature of the series: Inhibition of human MAP3K3 (E320 to Y626 residues) expressed in mammalian expression system at 1 uM by KINOMEScan assay. In short, it runs like this: as §1

In series [10] the target is Wee1-like protein kinase (Homo sapiens) (UniProt P30291). Nature of the series: Inhibition of human WEE1 (M291 to K575 residues) expressed in bacterial expression system at 1 uM by KINOMEScan assay. In a few lines:
as §1

In series [11] the target is Wee1-like protein kinase 2 (Homo sapiens) (UniProt P0C1S8). Nature of the series: Inhibition of human WEE2 (M204 to K492 residues) expressed in bacterial expression system at 1 uM by KINOMEScan assay. In short, it runs like this:
as §1

Series [12] has as its target Protein-tyrosine kinase 2-beta (Homo sapiens) (UniProt Q14289). Description: Inhibition of full length human PYK2 (M1 to E967 residues) expressed in bacterial expression system at 1 uM by KINOMEScan assay. In short, it runs like this:
as §1

For series [13], the target named is T2, Mitogen-activated protein kinase kinase kinase 7 (Homo sapiens). Nature of the series: Binding affinity to full length recombinant human GST-tagged TAK1 expressed in baculovirus expression system assessed as labeling of Cys-174 residue after 1 hr by mass spectrometric analysis.

Activity calls are given as the source filed them. The rule behind the calls is not given here.

Sequence of Dual specificity mitogen-activated protein kinase kinase 1 (Q02750 whole entry): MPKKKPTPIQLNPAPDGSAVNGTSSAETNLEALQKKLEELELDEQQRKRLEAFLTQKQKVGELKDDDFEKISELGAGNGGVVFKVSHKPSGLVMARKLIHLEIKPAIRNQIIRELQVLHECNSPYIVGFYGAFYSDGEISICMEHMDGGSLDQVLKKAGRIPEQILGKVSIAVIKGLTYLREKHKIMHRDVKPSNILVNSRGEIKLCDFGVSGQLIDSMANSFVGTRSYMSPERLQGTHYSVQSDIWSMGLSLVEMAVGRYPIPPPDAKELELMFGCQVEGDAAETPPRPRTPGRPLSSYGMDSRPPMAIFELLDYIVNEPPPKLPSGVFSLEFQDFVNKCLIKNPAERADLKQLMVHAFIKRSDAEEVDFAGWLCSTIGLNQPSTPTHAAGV
Sequence of Mitogen-activated protein kinase 1 (P28482 whole entry): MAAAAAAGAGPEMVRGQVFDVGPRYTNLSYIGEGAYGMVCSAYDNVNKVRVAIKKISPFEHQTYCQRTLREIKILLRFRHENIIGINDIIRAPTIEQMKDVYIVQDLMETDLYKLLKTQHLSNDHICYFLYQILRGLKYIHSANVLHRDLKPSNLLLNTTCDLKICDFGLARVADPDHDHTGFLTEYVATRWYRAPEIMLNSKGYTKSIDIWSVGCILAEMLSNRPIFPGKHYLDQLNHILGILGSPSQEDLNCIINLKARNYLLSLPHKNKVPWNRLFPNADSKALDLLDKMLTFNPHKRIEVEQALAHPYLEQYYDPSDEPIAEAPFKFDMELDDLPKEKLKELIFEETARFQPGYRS
Sequence of Wee1-like protein kinase (Homo sapiens) (P30291 whole entry, looked up, the tested form may be a part): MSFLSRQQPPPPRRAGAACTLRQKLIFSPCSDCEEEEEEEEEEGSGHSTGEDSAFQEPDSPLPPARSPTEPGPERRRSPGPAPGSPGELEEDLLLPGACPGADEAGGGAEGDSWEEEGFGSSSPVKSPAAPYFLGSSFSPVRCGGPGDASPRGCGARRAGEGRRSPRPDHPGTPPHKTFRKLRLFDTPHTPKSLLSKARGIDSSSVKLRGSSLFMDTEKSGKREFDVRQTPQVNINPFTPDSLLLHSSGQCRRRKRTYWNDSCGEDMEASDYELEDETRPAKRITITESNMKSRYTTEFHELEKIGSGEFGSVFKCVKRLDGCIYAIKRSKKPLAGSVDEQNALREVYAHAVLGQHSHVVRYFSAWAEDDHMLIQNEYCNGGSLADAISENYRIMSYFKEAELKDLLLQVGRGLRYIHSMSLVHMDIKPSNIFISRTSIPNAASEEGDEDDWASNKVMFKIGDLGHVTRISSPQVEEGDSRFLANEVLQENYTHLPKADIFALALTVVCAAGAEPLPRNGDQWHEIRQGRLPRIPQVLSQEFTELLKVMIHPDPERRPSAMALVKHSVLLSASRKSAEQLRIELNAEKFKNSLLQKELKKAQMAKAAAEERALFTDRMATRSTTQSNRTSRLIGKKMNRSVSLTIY
Sequence of Protein-tyrosine kinase 2-beta (Homo sapiens) (Q14289 whole entry, looked up, the tested form may be a part): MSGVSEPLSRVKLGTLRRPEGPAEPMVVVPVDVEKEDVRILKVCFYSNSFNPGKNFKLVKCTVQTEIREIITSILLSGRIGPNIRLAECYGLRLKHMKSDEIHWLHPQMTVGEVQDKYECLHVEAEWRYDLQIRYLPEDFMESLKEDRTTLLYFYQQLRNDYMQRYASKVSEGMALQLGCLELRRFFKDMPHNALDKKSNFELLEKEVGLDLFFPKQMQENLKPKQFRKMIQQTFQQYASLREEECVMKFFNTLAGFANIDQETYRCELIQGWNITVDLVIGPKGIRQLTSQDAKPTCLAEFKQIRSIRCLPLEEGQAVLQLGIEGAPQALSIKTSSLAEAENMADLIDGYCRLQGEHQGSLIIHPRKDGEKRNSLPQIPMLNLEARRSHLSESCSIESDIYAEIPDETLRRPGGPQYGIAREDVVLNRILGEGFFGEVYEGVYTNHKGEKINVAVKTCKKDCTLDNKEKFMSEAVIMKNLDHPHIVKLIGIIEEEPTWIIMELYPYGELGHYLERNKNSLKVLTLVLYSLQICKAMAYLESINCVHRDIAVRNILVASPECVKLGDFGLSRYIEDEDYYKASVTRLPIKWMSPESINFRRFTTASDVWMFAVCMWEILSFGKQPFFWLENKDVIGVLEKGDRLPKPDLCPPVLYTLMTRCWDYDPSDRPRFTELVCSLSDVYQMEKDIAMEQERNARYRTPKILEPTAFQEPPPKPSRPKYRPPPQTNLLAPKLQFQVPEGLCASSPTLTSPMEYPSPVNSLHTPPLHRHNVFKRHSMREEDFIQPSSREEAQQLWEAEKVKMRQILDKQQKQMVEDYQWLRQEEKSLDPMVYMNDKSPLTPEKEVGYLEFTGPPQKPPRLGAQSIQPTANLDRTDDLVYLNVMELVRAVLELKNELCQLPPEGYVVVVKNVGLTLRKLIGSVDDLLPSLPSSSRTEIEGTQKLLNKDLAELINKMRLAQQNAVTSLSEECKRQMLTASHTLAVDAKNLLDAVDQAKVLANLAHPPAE
Sequence of Wee1-like protein kinase 2 (Homo sapiens) (P0C1S8 whole entry, looked up, the tested form may be a part): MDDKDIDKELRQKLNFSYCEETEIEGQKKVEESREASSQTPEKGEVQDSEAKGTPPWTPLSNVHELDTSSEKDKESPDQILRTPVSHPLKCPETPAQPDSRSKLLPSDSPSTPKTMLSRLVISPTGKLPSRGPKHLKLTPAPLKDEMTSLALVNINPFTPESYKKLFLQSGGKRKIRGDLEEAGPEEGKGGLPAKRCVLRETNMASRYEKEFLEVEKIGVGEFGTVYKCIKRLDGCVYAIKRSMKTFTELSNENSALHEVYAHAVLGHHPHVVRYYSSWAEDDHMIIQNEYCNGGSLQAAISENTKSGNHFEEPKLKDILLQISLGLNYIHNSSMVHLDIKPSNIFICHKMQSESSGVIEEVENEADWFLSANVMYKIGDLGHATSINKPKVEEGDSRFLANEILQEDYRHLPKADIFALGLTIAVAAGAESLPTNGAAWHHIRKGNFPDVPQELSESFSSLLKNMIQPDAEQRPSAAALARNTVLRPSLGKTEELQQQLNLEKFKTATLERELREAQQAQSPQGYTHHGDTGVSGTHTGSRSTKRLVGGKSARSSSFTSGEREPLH

Consider `C=CC(=O)Nc1ccc(Oc2nc(Nc3ccc(N4CCN(C)CC4)cc3)nc3[nH]ccc23)cc1`, for which, in series [1], the IC50 was 34 nM.
For `C=CC(=O)Nc1ccccc1Oc1nc(Nc2ccc(N3CCN(C)CC3)cc2)ncc1OC`, the IC50 in series [2] came to 1300 nM; in [3] it was 1670 nM. Further, in [4], the t1/2 is listed as 15.3 min.
As to `C=CC(=O)Nc1ccccc1Oc1ccnc(Nc2ccc(N3CCN(C)CC3)cc2)n1`, the IC50 in [2] worked out at 4470 nM.
As to `C=CC(=O)Nc1ccccc1Nc1nc(Nc2ccc(N3CCN(C)CC3)cc2)ncc1Cl`, the IC50 in series [2] was 142 nM; in series [3], 1090 nM; in series [5], 125 nM. The Ki in [5] is 160 nM. Also, the t1/2 in series [4] was 10.8 min. In series [6], this compound gave a Kinact of 1.1 ×10⁻³ /s.
With `C=CC(=O)Nc1ccccc1Oc1nc(Nc2ccc(N3CCN(C)CC3)cc2)ncc1C1CC1`, the IC50 was found to be 763 nM in series [2] and 5600 nM in series [3]. Also, the t1/2 in series [4] is given as 12.8 min.
For `C=CC(=O)Nc1ccccc1Oc1nc(Nc2cnn(C3CCOCC3)c2)ncc1Cl`, in that order: 8.2 nM, 4620 nM and 4 min.
Turning to `C=CC(=O)Nc1ccccc1Oc1nc(Nc2cnn(CCOC)c2)ncc1Cl`, the IC50 in series [2] is 8.5 nM; in series [3], 90.3 nM; in series [5] it was 7.6 nM. This compound had a t1/2 in [4] of 6.9 min.
In the case of `C=CC(=O)Nc1ccccc1-n1ccc2cnc(Nc3ccc(N4CCN(C)CC4)cc3)nc21`, the IC50 in series [2] is 6810 nM; in [3], over 10000 nM. In addition, the t1/2 in series [4] was 10.5 min.
Take `C=CC(=O)Oc1ccccc1Nc1nc(Nc2ccc(N3CCN(C)CC3)cc2)ncc1Cl`: the half-maximal inhibitory concentration (IC50) is 16 nM in series [2] and 277 nM in series [3]. Besides, the t1/2 in [4] is on record as 5.7 min.
The corresponding values for `C=CC(=O)Oc1ccccc1Nc1nc(Nc2cccc(N3CCOCC3)c2)ncc1Cl` are 11 nM, 736 nM and 23 min.
Regarding `CCC(=O)Nc1ccccc1Oc1nc(Nc2ccc(N3CCN(C)CC3)cc2)ncc1Cl`, the IC50 in [1] and in series [2] was over 10000 nM each time.
For `C=CC(=O)Nc1ccccc1Oc1nc(Nc2ccc(N3CCN(C)CC3)cc2)nc(N)c1Cl`, the IC50 in [2] is over 10000 nM.
`C=CC(=O)Nc1ccccc1Oc1nc(Nc2cnn(C(F)F)c2)ncc1Cl`: the IC50 was determined as 26 nM in [2] and 242 nM in [3]. In addition, the t1/2 in series [4] is 4.2 min.
For `C=CC(=O)Oc1ccccc1Nc1nc(Nc2cccc(N3CCN(C(C)=O)CC3)c2)ncc1Cl`, in that order: 9.5 nM, 225 nM and under 1 min.
For `C=CC(=O)Nc1cc(NC(C)=O)ccc1Oc1nc(Nc2ccc(N3CCN(C)CC3)cc2)ncc1Cl`, the values for the IC50 in series [1] and in series [2] were 1640 nM and 4810 nM, respectively.
As to `C=CC(=O)Nc1ccccc1Sc1nc(Nc2ccc(N3CCN(C)CC3)cc2)ncc1Cl`, the IC50 in [2] turned out to be 2480 nM.
Regarding `COc1cc(O)c2c(c1)/C=C/C[C@H](O)[C@H](O)C(=O)/C=C\C[C@H](C)OC2=O`, the IC50 was found to be 2.9 nM in series [2] and 738 nM in series [3]. Also, in series [7], the inhibition entry was “Active”.
With `CCC(=O)Nc1ccccc1Nc1nc(Nc2ccc(N3CCN(C)CC3)cc2)ncc1Cl`, the inhibition entry in series [8], in [9], in series [10], in [11] and in series [12] was “Active” in each case.
As to `C=CC(=O)Nc1ccccc1Oc1nc(Nc2ccc(N3CCN(C)CC3)cc2)ncc1C`, the IC50 is 1630 nM in [2] and 9230 nM in series [3]. The same compound showed a t1/2 in series [4] of 8.8 min.
Turning to `C=CC(=O)Oc1ccccc1Nc1nc(Nc2ccc(N3CCOCC3)cc2)ncc1Cl`, the IC50 in series [2] is 8.9 nM; in series [3] it was 361 nM. In series [4], this compound registered a t1/2 of 3.8 min.
`C=CC(=O)Oc1ccccc1Nc1nc(Nc2ccc(N3CCN(C)CC3)cc2OC)ncc1Cl`: in [1], the IC50 came out at 342 nM.
Consider `C=CC(=O)Nc1ccccc1Oc1nc(Nc2cnn(C)c2)ncc1Cl`, for which the IC50 in [2] was 9.8 nM; in [3] it was 3140 nM. In [4], this compound gave a t1/2 of 8.1 min.
Consider `CN1CCN(c2ccc(Nc3ncc(Cl)c(Oc4ccccc4NC(=O)CCl)n3)cc2)CC1`, for which the values for the IC50 in series [1], in [2] and in [3] were 25 nM, 2500 nM and over 10000 nM, respectively. In series [4], this compound showed a t1/2 of 3 min.
Turning to `C=CC(=O)Nc1ccccc1Oc1nc(Nc2ccc(N3CCN(C)CC3)cc2)ncc1Cl`, the outcome in [13] was Active. For the same compound, the results for the IC50 in series [2], in [3] and in series [5] were 78 nM, 7000 nM and 360 nM, respectively. Besides, the t1/2 in series [4] is recorded as 6.1 min.
